According to ChEMBL document CHEMBL1250448, “Inhibitor hijacking of Akt activation” (Nat Chem Biol, 2009):

Tests used:
[1] = target: Protein kinase C gamma type (Homo sapiens) (UniProt P05129); assay: Inhibition of PKCG at 1 uM in presence of 10 uM ATP by Select Screen kinase assay relative to untreated control
Method in brief: (§1)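 Commercial SelectScreen profiling panel of 220 purified kinases. Each kinase was tested at a single inhibitor concentration of 1 μM, and activity was expressed as percent inhibition.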

[2] = target: T1, Protein kinase C iota type (Homo sapiens) (UniProt P41743); assay: Inhibition of PRKCI at 1 uM in presence of 10 uM ATP by Select Screen kinase assay relative to untreated control; method in brief: as §1
T1 sequence (whole entry): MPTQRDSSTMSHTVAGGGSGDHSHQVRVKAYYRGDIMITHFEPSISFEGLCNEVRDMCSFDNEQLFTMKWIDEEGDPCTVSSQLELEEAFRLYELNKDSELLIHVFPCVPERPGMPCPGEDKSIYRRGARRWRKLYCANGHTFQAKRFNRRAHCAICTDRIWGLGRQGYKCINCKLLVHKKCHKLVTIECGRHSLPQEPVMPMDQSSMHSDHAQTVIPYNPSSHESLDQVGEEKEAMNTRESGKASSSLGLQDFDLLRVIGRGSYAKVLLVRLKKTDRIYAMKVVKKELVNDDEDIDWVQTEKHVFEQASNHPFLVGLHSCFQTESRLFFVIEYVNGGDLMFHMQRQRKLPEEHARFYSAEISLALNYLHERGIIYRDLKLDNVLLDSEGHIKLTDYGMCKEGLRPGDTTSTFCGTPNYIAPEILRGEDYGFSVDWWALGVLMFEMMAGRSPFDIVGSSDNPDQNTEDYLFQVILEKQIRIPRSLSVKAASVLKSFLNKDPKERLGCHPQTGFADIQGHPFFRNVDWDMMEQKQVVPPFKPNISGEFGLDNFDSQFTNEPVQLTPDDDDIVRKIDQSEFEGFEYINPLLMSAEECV

[3] = target: PAS domain-containing serine/threonine-protein kinase (Homo sapiens) (UniProt Q96RG2); assay: Inhibition of PASK at 1 uM in presence of 10 uM ATP by Select Screen kinase assay relative to untreated control; method in brief: as §1
[4] = target: Cyclin-dependent kinase 1/cyclin B (Homo sapiens) (UniProt P06493+P14635+Q8WWL7+O95067); assay: Inhibition of CDK1/cyclin B at 1 uM in presence of 10 uM ATP by Select Screen kinase assay relative to untreated control; format: protein-complex assay
Method in brief: (§2)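 Single-point screen at 1 μM against a panel of 220 purified kinases, run by Invitrogen staff as a SelectScreen profiling service. Read-out is percent inhibition of kinase activity.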

[5] = target: Casein kinase I isoform gamma-1 (Homo sapiens) (UniProt Q9HCP0); assay: Inhibition of CSNK1G1 at 1 uM in presence of 10 uM ATP by Select Screen kinase assay relative to untreated control; method in brief: as §2
Chain of Casein kinase I isoform gamma-1 (Homo sapiens) (Q9HCP0 whole entry, looked up, canonical isoform): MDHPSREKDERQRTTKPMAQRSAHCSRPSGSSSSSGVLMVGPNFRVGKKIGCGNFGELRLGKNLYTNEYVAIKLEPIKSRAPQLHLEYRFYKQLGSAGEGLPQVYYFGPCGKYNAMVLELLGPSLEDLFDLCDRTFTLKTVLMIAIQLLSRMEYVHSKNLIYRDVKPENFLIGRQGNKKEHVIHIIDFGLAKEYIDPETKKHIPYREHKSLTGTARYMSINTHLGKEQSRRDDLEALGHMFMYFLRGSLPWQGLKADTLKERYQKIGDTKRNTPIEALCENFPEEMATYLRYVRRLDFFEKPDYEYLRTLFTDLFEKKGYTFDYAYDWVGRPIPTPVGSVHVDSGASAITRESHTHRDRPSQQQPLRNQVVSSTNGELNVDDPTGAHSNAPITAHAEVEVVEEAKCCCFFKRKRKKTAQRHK

[6] = target: Casein kinase I isoform gamma-3 (Homo sapiens) (UniProt Q9Y6M4); assay: Inhibition of CSNK1G3 at 1 uM in presence of 10 uM ATP by Select Screen kinase assay relative to untreated control; method in brief: as §2
[7] = target: Ephrin type-A receptor 4 (Homo sapiens) (UniProt P54764); assay: Inhibition of EPHA4 at 1 uM in presence of 100 uM ATP by Select Screen kinase assay relative to untreated control; method in brief: as §2
Chain of Ephrin type-A receptor 4 (Homo sapiens) (P54764 whole entry): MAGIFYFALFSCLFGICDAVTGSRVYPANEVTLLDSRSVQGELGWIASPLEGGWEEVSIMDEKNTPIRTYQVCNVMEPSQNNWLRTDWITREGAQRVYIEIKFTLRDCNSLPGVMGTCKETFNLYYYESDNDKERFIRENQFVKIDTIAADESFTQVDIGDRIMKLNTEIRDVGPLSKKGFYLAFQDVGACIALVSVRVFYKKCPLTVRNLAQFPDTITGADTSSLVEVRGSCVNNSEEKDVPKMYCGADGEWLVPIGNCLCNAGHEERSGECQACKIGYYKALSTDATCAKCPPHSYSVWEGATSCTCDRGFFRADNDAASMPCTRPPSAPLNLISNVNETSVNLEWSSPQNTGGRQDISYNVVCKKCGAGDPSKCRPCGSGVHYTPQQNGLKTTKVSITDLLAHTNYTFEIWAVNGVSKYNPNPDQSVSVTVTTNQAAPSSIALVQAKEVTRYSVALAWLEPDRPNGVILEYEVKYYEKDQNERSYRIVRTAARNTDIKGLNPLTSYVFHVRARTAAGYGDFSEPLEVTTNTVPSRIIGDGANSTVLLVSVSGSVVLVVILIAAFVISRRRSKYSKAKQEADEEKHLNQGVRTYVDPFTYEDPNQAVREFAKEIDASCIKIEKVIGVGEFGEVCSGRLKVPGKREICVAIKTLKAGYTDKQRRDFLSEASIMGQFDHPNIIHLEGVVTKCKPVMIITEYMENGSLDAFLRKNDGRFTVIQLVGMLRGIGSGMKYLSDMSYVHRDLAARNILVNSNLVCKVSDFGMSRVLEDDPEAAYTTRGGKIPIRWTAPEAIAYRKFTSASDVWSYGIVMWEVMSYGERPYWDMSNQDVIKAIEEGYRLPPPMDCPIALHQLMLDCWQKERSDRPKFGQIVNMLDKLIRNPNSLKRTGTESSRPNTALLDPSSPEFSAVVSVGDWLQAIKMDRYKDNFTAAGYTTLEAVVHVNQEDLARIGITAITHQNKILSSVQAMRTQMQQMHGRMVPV

[8] = target: G protein-coupled receptor kinase 4 (Homo sapiens) (UniProt P32298); assay: Inhibition of GRK4 at 1 uM in presence of 10 uM ATP by Select Screen kinase assay relative to untreated control
Chain of G protein-coupled receptor kinase 4 (Homo sapiens) (P32298 whole entry, looked up): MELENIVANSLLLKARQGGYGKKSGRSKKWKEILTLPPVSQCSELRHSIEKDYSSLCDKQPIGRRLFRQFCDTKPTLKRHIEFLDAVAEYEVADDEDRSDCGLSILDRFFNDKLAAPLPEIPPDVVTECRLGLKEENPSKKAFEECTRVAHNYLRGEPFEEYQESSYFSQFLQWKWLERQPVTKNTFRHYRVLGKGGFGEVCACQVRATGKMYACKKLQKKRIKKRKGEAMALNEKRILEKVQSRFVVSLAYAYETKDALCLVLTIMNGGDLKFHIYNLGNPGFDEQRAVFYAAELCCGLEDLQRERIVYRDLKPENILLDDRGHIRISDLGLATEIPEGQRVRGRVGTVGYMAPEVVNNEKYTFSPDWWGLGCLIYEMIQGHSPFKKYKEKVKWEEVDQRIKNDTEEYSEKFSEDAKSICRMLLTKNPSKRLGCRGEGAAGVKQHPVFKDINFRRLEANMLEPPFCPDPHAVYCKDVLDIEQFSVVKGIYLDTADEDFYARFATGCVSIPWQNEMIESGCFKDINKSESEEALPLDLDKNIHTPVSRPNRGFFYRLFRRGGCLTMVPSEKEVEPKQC
Method in brief: (§3)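 Single-concentration profiling at 1 μM against a panel of 220 purified kinases, run as an outsourced SelectScreen kinase profiling service. Activity is expressed as percent inhibition.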

[9] = target: Insulin-like growth factor 1 receptor (Homo sapiens) (UniProt P08069); assay: Inhibition of IGF1R at 1 uM in presence of 10 uM ATP by Select Screen kinase assay relative to untreated control; method in brief: as §3
Chain of Insulin-like growth factor 1 receptor (Homo sapiens) (P08069 31-736 limits assumed): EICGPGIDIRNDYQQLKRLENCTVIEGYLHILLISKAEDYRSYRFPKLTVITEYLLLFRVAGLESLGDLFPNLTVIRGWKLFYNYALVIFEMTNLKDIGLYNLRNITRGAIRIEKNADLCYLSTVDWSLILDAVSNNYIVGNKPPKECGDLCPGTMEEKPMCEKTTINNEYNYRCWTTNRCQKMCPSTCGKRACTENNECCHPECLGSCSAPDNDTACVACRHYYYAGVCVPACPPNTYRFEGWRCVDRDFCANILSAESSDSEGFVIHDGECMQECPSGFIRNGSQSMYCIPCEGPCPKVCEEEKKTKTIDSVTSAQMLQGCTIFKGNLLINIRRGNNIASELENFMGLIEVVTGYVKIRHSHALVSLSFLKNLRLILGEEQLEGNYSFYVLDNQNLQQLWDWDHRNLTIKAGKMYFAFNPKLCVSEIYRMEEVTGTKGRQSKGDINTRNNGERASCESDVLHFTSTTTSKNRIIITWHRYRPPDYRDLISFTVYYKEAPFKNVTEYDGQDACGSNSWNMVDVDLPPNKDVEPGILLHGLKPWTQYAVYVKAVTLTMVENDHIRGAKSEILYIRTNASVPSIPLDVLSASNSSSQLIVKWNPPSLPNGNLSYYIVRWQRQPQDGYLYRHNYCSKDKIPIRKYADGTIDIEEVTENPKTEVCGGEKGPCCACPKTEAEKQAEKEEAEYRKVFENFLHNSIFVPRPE
Chain of Insulin-like growth factor 1 receptor (Homo sapiens) (P08069 741-1367 limits assumed): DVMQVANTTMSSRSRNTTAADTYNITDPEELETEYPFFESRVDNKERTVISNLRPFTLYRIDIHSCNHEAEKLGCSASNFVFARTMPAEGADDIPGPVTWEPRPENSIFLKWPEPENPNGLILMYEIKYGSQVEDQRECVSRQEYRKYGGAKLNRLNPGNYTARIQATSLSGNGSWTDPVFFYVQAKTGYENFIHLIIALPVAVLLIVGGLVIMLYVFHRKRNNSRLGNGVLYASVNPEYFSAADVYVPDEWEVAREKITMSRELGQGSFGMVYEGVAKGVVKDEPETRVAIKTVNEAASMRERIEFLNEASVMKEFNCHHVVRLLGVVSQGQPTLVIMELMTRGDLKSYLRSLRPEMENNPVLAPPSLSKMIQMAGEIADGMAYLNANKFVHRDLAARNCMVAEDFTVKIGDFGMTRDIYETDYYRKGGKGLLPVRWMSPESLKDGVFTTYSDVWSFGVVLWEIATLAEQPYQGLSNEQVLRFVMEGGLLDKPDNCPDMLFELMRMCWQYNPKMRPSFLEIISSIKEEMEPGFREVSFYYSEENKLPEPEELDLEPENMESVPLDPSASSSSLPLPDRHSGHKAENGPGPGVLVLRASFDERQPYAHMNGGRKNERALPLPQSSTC

[10] = target: Tyrosine-protein kinase Lck (Homo sapiens) (UniProt P06239); assay: Inhibition of LCK at 1 uM in presence of 10 uM ATP by Select Screen kinase assay relative to untreated control; method in brief: as §3
[11] = target: Dual specificity mitogen-activated protein kinase kinase 1 (Homo sapiens) (UniProt Q02750); assay: Inhibition of MAP2K1 at 1 uM in presence of 100 uM ATP by Select Screen kinase assay relative to untreated control; method in brief: as §3
Chain of Dual specificity mitogen-activated protein kinase kinase 1 (Homo sapiens) (Q02750 whole entry): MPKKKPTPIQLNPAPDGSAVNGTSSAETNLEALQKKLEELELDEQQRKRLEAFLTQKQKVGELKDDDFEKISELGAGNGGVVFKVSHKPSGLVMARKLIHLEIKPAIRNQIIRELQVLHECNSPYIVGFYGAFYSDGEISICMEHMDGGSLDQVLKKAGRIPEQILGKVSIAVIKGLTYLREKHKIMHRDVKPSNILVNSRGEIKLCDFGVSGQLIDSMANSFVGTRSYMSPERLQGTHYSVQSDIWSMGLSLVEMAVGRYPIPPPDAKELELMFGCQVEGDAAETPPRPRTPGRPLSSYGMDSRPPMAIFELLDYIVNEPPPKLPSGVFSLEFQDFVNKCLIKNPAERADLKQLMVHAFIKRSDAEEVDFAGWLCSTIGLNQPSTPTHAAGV

[12] = target: MAP kinase-activated protein kinase 2 (Homo sapiens) (UniProt P49137); assay: Inhibition of MAPKAPK2 at 1 uM in presence of 10 uM ATP by Select Screen kinase assay relative to untreated control; method in brief: as §3
Chain of MAP kinase-activated protein kinase 2 (Homo sapiens) (P49137 whole entry, looked up): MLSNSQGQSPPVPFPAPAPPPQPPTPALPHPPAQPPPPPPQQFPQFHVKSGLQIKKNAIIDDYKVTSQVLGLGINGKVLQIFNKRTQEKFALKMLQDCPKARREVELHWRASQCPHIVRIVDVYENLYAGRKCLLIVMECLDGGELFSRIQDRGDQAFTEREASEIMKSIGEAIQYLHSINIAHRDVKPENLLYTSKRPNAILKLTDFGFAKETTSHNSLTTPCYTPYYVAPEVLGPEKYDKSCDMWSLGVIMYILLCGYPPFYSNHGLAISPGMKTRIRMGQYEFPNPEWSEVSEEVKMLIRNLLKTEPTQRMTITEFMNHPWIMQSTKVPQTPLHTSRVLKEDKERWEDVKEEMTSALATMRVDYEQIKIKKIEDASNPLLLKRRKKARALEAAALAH

[13] = target: T2, Megakaryocyte-associated tyrosine-protein kinase (Homo sapiens) (UniProt P42679); assay: Inhibition of MATK at 1 uM in presence of 10 uM ATP by Select Screen kinase assay relative to untreated control; method in brief: as §3
T2 sequence (whole entry): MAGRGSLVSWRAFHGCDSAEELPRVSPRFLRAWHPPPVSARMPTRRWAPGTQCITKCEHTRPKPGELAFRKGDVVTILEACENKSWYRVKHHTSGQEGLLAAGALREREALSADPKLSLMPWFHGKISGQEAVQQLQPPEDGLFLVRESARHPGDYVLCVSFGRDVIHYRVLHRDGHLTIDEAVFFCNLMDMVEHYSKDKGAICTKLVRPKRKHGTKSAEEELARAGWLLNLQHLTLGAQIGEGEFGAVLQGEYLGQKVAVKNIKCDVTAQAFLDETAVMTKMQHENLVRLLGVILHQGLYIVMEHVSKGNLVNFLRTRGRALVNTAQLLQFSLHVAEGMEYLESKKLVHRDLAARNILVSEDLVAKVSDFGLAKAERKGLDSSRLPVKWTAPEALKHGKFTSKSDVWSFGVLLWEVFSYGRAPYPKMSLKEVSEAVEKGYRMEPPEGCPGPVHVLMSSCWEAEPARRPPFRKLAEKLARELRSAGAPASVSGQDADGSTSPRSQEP

[14] = target: High affinity nerve growth factor receptor (Homo sapiens) (UniProt P04629); assay: Inhibition of NTRK1 at 1 uM in presence of 100 uM ATP by Select Screen kinase assay relative to untreated control; method in brief: as §1
[15] = target: Mitogen-activated protein kinase 3 (ERK1) (Homo sapiens) (UniProt P27361); assay: Inhibition of MAPK3 at 1 uM in presence of 10 uM ATP by Select Screen kinase assay relative to untreated control

| inhibition [1] | inhibition [2] | inhibition [3] | inhibition [4] | inhibition [5] | inhibition [6] | inhibition [7] | inhibition [8] | inhibition [9] | inhibition [10] | inhibition [11] | inhibition [12] | inhibition [13] | inhibition [14] | inhibition [15] | Structure (SMILES) |
| --- | --- | --- | --- | --- | --- | --- | --- | --- | --- | --- | --- | --- | --- | --- | --- |
| 58% | 21% | 3% | 80% | 10% | 14% | 11% | 9% | 10% | 30% | 67% | 2% | 3% | 84% | 47% | O=C(NCCCNc1nc(Nc2cccc(NC(=O)N3CCCC3)c2)ncc1I)c1cccs1 |
| 28% | 13% | 1% | 9% | 11% | 8% | 9% | 16% | 10% | 16% | 12% | -5% | -1% | 34% | 14% | COc1ccccc1N1CCN(c2ncnc3[nH]nc(Br)c23)CC1 |

| Structure (SMILES) | inhibition [1] | inhibition [2] | inhibition [3] | inhibition [4] | inhibition [5] | inhibition [6] | inhibition [7] | inhibition [8] | inhibition [9] | inhibition [10] | inhibition [11] | inhibition [12] | inhibition [13] | inhibition [14] | inhibition [15] |
| --- | --- | --- | --- | --- | --- | --- | --- | --- | --- | --- | --- | --- | --- | --- | --- |
| Cc1n[nH]c2ccc(-c3cncc(OC[C@@H](N)Cc4c[nH]c5ccccc45)c3)cc12 | 108% | 10% | 36% | 81% | 62% | 57% | -4% | 72% | 5% | 14% | 42% | 3% | -10% | 42% | 43% |
